Results from ChEMBL document CHEMBL1123024, “5,6-Diaryl-2,3-dihydroimidazo[2,1-b]thiazoles: a new class of immunoregulatory antiinflammatory agents” (1985).

Key:
Type in all cases: functional
Mus musculus [1] = species: Mus musculus; test: Immunoregulatory activity against mouse contact sensitivity was evaluated as percent change
Outline: (§1)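 Male C57B1/6 mice were sensitized with 0.1 mL of 5% oxazolone in absolute ethanol on the clipped abdomen. At 45 h the left hind leg was challenged with 5% oxazolone. Compound was given po in 0.5% tragacanth. Edema was read plethysmographically 24 h later as left minus right leg volume. Six mice vs eight controls; Student's t test.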

Rattus norvegicus [2] = test: Percent change in immune R16 inflammatory lesions in rat adjuvant-induced arthritis at 50 mg/kg
Outline: (§2)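 Male Wistar rats received 0.75 mg M. butyricum in paraffin oil intradermally into the left hindpaw. Compounds were given daily po in 0.5% tragacanth from the injection day for 17 days, skipping days 4, 5, 11 and 12. Leg volumes were read by mercury displacement: left leg on day 3, both legs on day 16. Eight treated rats vs 16 vehicle controls; Student's t test. ED25 is the dose giving a 25% volume decrease, from at least three doses, with 95% limits by Fieller's theorem.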

Rattus norvegicus [3] = test: Percent change in nonimmune L16 inflammatory lesions in rat adjuvant-induced arthritis at 50 mg/kg; outline: as §2
Rattus norvegicus [4] = test: Percent change in nonimmune L3 inflammatory lesions in rat adjuvant-induced arthritis at 50 mg/kg; outline: as §2
Rattus norvegicus [5] = test: Compound was tested by carrageenan -induced paw edema for percent change in paw volume of control sham operated rats at 100 mg/kg.
Outline: (§3)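 Normal, adrenalectomized or sham-operated Lewis rats were dosed po in 0.5% tragacanth, hydrated. 1 h later paw volume was read, then […] of 1% carrageenan in 0.9% saline was injected into the right hindpaw plantar surface. Volume was re-read at 3 h. Percent change, treated vs control; Student's t test.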

Mus musculus [6] = species: Mus musculus; test: Immunoregulatory activity against oxazolone induced mouse contact sensitivity was evaluated as percent change; outline: as §1
Rattus norvegicus [7] = test: The compound was tested for percent change in immune R16 inflammatory lesions in rat adjuvant-induced arthritis at 50 mg/kg; outline: as §2
Rattus norvegicus [8] = test: The compound was tested for percent change in nonimmune L16 inflammatory lesions in rat adjuvant-induced arthritis at 50 mg/kg; outline: as §2
Rattus norvegicus [9] = test: The compound was tested for percent change in nonimmune L3 inflammatory lesions in rat adjuvant-induced arthritis at 50 mg/kg; outline: as §2
Mus musculus [10] = species: Mus musculus; test: Immunoregulatory activity against oxazolone induced mouse contact sensitivity was evaluated as percent change; the % change in Not statistically Significant; outline: as §1
Rattus norvegicus [11] = test: Compound was tested by carrageenan -induced paw edema for percent change in paw volume of control sham operated rats at 50 mg/kg; the % change was Not statistically significant; outline: as §3
Rattus norvegicus [12] = test: The compound was tested for percent change in nonimmune L3 inflammatory lesions in rat adjuvant-induced arthritis at 50 mg/kg; the %change is Not statistically significant; outline: as §2
Rattus norvegicus [13] = test: Compound was tested by carrageenan-induced paw edema for percent change in paw volume of control sham operated rats at 50 mg/kg; the %change is Not statistically significant; outline: as §3
Rattus norvegicus [14] = test: Compound was tested by carrageenan -induced paw edema for percent change in paw volume of control sham operated rats at 50 mg/kg.; outline: as §3

| SMILES | Change (Mus musculus [1]) | Change (Rattus norvegicus [2]) | Change (Rattus norvegicus [3]) | Change (Rattus norvegicus [4]) | further results |
| --- | --- | --- | --- | --- | --- |
| CCSc1nc(-c2ccc(OC)cc2)c(-c2ccc(OC)cc2)n1CC | 65% | -8% | -9% | -6% | – |
| CCSc1nc(-c2ccc(OC)cc2)c(-c2ccc(OC)cc2)[nH]1 | 119% | -37% | -42% | -31% | – |
| Cc1cccc(-c2nc3n(c2-c2cccc(C)c2)CCS3)c1 | 38% | -5% | -13% | -14% | – |
| COc1ccc(-c2nc(SC)[nH]c2-c2ccc(OC)cc2)cc1 | 52% | -38% | -45% | -29% | – |
| COc1ccc(-c2nc3n(c2-c2ccc(OC)c(F)c2)CCS3)cc1F | 88% | -3% | 0% | 1% | – |
| Clc1ccc(-c2nc3n(c2-c2ccc(Cl)cc2)CCS3)cc1 | 43% | -38% | -35% | -18% | – |
| Fc1cccc(-c2nc3n(c2-c2cccc(F)c2)CCS3)c1 | 22% | 3% | -1% | -1% | – |
| CSc1ccc(-c2c(-c3ccc(F)cc3)nc3n2CCS3)cc1 | 122% | -30% | -30% | -16% | – |
| Brc1ccc(-c2nc3n(c2-c2ccc(Br)cc2)CCS3)cc1 | 71% | -46% | -42% | -25% | – |
| Oc1ccc(-c2nc3n(c2-c2ccc(O)cc2)CCS3)cc1 | 122% | 9% | -7% | -9% | – |
| COc1ccc(-c2nc3n(c2-c2ccc(OC)c(C)c2)CCS3)cc1C | 30% | -19% | -20% | -16% | – |
| COc1ccc(-c2c(-c3ccccc3)nc3n2CCS3)cc1OC | 69% | 11% | 1% | 5% | – |
| COc1ccc(-c2cn3c(n2)SCC3)cc1 | 132% | -16% | -10% | -3% | – |
| COc1ccccc1-c1nc2n(c1-c1ccccc1OC)CCS2 | 95% | -7% | -5% | 0% | – |
| CC(C)(C)C(=O)Nc1ccc(-c2nc3n(c2-c2ccc(NC(=O)C(C)(C)C)cc2)CCS3)cc1 | 15% | -1% | -3% | -4% | – |
| c1cc2c(cc1-c1nc3n(c1-c1ccc4c(c1)OCO4)CCS3)OCO2 | 16% | -27% | -23% | -18% | – |
| COc1cccc(-c2nc3n(c2-c2cccc(OC)c2)CCS3)c1 | 166% | -16% | -4% | 0% | Change (Rattus norvegicus [5]): -3% |
| COc1ccc(-c2nc3n(c2-c2ccccc2)CCS3)cc1OC | 82% | -6% | -1% | 8% | – |
| CSc1ccc(-c2nc3n(c2-c2ccc(F)cc2)CCS3)cc1 | 44% | 6% | 0% | -14% | – |
| COc1ccc(-c2c(-c3ccc(F)cc3)nc3n2CC[S+]3[O-])cc1 (stereo unspecified) | – | – | – | – | Change (Mus musculus [6]): 65%; Change (Rattus norvegicus [7]): -39%; Change (Rattus norvegicus [8]): -39%; Change (Rattus norvegicus [9]): -35% |
| CCN(C)c1ccc(-c2nc3n(c2-c2ccc(N(C)CC)cc2)CCS3)cc1 | 69% | -36% | -41% | -31% | – |
| C[S+]([O-])c1ccc(-c2nc3n(c2-c2ccc([S+](C)[O-])cc2)CC[S+]3[O-])cc1 (stereo unspecified) | – | – | – | – | Change (Mus musculus [10]): 38%; Change (Rattus norvegicus [7]): -47%; Change (Rattus norvegicus [8]): -44%; Change (Rattus norvegicus [9]): -27%; Change (Rattus norvegicus [11]): 10% |
| O=S1(=O)CCn2c1nc(-c1ccc(F)cc1)c2-c1ccc(F)cc1 | – | – | – | – | Change (Mus musculus [6]): 20%; Change (Rattus norvegicus [7]): -34%; Change (Rattus norvegicus [8]): -17%; Change (Rattus norvegicus [12]): -6%; Change (Rattus norvegicus [13]): 3% |
| COc1ccc(-c2nc3n(c2-c2ccc(OC)cc2)CCCS3)cc1 | 30% | -20% | -4% | -2% | – |

| SMILES | Change (Mus musculus [1]) | Change (Rattus norvegicus [2]) | Change (Rattus norvegicus [3]) | Change (Rattus norvegicus [4]) | further results |
| --- | --- | --- | --- | --- | --- |
| COc1ccc(-c2nc3n(c2-c2ccccc2)CCS3)cc1 | 26% | 1% | -10% | -5% | – |
| CCN(C(C)=O)c1ccc(-c2nc3n(c2-c2ccc(N(CC)C(C)=O)cc2)CCS3)cc1 | 43% | -10% | -1% | -4% | – |
| CSc1ccc(-c2nc3n(c2-c2ccc(SC)cc2)CCS3)cc1 | 73% | -38% | -36% | -25% | Change (Rattus norvegicus [14]): -33% |
| FC(F)(F)COc1ccc(-c2nc3n(c2-c2ccc(OCC(F)(F)F)cc2)CCS3)cc1 | 26% | -3% | -20% | -13% | – |
| Cc1ccc(-c2nc3n(c2-c2ccc(C)cc2)CCS3)cc1 | 86% | -7% | 0% | -6% | – |
| COc1ccc(-c2nc3n(c2-c2ccc(F)cc2)CCS3)cc1 | 103% | 6% | -4% | 11% | – |
| Fc1ccc(-c2nc3n(c2-c2ccc(F)cc2)CCS3)cc1 | 79% | -49% | -36% | -39% | – |
| COc1ccc(-c2nc(SC)n(C)c2-c2ccc(OC)cc2)cc1 | 150% | -35% | -31% | -24% | – |
| COc1ccc(-c2nc3n(c2-c2ccc(OC)c(OC)c2)CCS3)cc1OC | 48% | 5% | -2% | 0% | – |
| CCOc1ccc(-c2nc3n(c2-c2ccc(OCC)cc2)CCS3)cc1 | 150% | -32% | -34% | -22% | – |
| CC(=O)Oc1ccc(-c2nc3n(c2-c2ccc(OC(C)=O)cc2)CCS3)cc1 | 101% | -17% | -12% | -16% | – |
| C=CCOc1ccc(-c2nc3n(c2-c2ccc(OCC=C)cc2)CCS3)cc1 | 71% | -21% | -2% | -2% | – |
| CC(=O)Nc1ccc(-c2nc3n(c2-c2ccc(NC(C)=O)cc2)CCS3)cc1 | 78% | – | -1% | 3% | Change (Rattus norvegicus [7]): 12% |
| c1ccc2c(c1)nc1n2CCS1 | 51% | 7% | -2% | -18% | – |
| c1ccc(-c2nc3n(c2-c2ccccc2)CCS3)cc1 | – | -4% | -4% | -12% | Change (Rattus norvegicus [5]): -7%; Change (Rattus norvegicus [14]): -9% |
| COc1cc(-c2nc3n(c2-c2cc(OC)c(OC)c(OC)c2)CCS3)cc(OC)c1OC | 75% | -19% | 0% | -2% | – |
| C[S+]([O-])c1ccc(-c2nc3n(c2-c2ccc([S+](C)[O-])cc2)CCS3)cc1 (stereo unspecified) | 117% | -19% | -27% | -25% | – |
| FC(F)(F)c1ccc(-c2nc3n(c2-c2ccc(C(F)(F)F)cc2)CCS3)cc1 | 89% | 1% | 12% | 0% | Change (Rattus norvegicus [5]): 4% |
| COc1ccc(-c2nc3n(c2-c2ccc(OC)cc2)C(=O)CS3)cc1 | 25% | 0% | 4% | -4% | – |
| Cl.Fc1ccc(-c2nc3n(c2-c2ccc(F)cc2)CCS3)cc1 | 79% | -49% | -36% | -39% | Change (Rattus norvegicus [5]): 6%; Change (Rattus norvegicus [14]): -9% |
| Nc1ccc(-c2nc3n(c2-c2ccc(N)cc2)CCS3)cc1 | 36% | 0% | -10% | -15% | – |
| CCCCOc1ccc(-c2nc3n(c2-c2ccc(OCCCC)cc2)CCS3)cc1 | 130% | 2% | 2% | 5% | – |
| COc1ccc(-c2c(-c3ccccc3)nc3n2CCS3)cc1 | 112% | -6% | -11% | -15% | – |
